High-throughput results: PubChem, Johns Hopkins Ion Channel Center
Shown are actives, neighbours in structure and some others; about 3.8% of the full set was active somewhere.
hERG rescue – hERG (human) protection from proarrhythmic block | hit rate 0.51% among 310,000 | activation (rescue from dofetilide block), less the hit threshold, % at 10 µM | Q12809 | CHO-hERG, FluxOR thallium flux, dofetilide IC70 present;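 active = activation above the mean of controls blocked by dofetilide plus 5 SD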;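 also: thallium influx through hERG after potassium depolarization seen as dye fluorescence rise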
Target sequence (Q12809 whole entry, looked up): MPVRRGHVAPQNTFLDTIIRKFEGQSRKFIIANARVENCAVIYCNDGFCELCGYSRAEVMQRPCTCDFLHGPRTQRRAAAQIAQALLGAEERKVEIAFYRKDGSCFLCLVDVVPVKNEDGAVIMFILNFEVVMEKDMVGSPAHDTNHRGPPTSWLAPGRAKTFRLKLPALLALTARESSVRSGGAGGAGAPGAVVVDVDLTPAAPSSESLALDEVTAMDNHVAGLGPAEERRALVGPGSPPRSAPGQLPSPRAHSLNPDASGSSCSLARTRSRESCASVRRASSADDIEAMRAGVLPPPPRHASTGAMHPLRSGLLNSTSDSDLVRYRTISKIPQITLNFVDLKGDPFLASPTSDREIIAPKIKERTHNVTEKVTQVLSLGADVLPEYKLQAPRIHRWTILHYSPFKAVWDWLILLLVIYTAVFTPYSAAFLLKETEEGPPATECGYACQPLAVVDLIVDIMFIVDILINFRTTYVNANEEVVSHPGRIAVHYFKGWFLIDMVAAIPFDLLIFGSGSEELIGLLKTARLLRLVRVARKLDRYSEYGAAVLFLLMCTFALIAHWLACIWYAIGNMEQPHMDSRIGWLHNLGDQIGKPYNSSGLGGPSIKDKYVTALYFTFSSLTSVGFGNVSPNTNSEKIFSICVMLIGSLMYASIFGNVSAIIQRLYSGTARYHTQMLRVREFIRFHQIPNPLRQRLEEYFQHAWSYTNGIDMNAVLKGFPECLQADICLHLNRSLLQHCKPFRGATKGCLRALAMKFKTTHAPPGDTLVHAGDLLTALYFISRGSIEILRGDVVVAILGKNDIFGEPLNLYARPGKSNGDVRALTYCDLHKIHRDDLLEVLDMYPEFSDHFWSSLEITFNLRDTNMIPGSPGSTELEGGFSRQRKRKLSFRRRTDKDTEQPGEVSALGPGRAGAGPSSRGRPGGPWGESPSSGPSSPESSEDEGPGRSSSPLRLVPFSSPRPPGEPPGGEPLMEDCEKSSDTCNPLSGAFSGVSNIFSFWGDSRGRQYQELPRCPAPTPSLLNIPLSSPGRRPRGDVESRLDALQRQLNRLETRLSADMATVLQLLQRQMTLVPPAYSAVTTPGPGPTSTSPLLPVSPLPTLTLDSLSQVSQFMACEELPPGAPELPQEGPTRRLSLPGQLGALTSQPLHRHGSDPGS
KCNQ1 block – blocks the human KCNQ1 potassium channel; AID 2642; P51787; hit rate 1.3% among 310,000; B-score at 10 µM; CHO-K1 KCNQ1, FluxOR thallium flux fluorescence; stronger effect = higher value;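 active = compounds whose thallium flux B-score, printed positive for inhibition, exceeds three library SD while starting fluorescence stays within three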;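 also: channel opened by potassium depolarization with thallium stimulus after 20 min compound exposure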
KCNK9 block – human KCNK9 channel inhibition; hit rate 1.2% among 310,000; AID 488922; Q9NPC2; B-score at 10 µM; HEK293 KCNK9, FluxOR thallium flux fluorescence; stronger effect = lower value;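 active = ratio B-score over 3 SD below the library mean, with starting fluorescence within 5 SD of its mean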;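 also: negative B-score means less thallium flux so channel inhibition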
KCNQ1 pot – potentiates or activates the human KCNQ1 potassium channel; hit rate 0.35% among 310,000; B-score at 10 µM; AID 2648; CHO-K1 KCNQ1, thallium flux FluxOR fluorescence; stronger effect = higher value;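 active = fluorescence ratio B-score, a plate-corrected score, at least three library SD, with initial intensity B-score within 5 SD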
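Schedule – 37 °C overnight plating, 90-min dark dye load, 20-min compound pretreatment · System – stable KCNQ1 CHO-K1 line · Probe or stimulus – thallium- and potassium-containing depolarizing buffer · Measured by – kinetic FluxOR fluorescence, 10 s baseline plus 110 s post-stimulus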
KCNK3 block – human KCNK3 channel inhibition, primary screen; O14649; CHO-KCNK3 thallium flux, FluxOR fluorescence; stronger effect = lower value; B-score at 10 µM; hit rate 0.84% among 340,000; AID 602410;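 active = B-score under library mean minus 4 SD, starting fluorescence ratio at most library mean plus 5 SD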;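 also: more negative B-score means stronger inhibition of thallium flux through KCNK3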
Kir21 block – inhibitors of mouse Kir2.1 inward-rectifier potassium channel; HEK293-Kir2.1, FluxOR thallium flux fluorescence; stronger effect = lower value; hit rate 0.85% among 310,000; B-score at 10 µM; P35561;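 active = fluorescence ratio B-score at or below minus 3 SD of library scores, with starting-brightness B-score within 2 SD, cut at about -4.2 in these data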;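 also: channel flux triggered by added potassium and thallium sulfate stimulus; B-score of peak minus minimum fluorescence over baseline after thallium stimulus; more negative B-score means stronger Kir2.1 block with less thallium influx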
KCNK3 confirm – human KCNK3 channel inhibition, confirmation assay | shares compounds with KCNK3 block | CHO-KCNK3 thallium flux, FluxOR fluorescence; 0% buffer, 100% carvedilol maximal block | ratio percent of control, % at 10 µM | hit rate 99% among 2,400 | AID 651638;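 active = ratio percent of control, averaged over triplicates, above buffer control mean plus 5 SD, cut at about 64% in these data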;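 also: ratio is the fluorescence rise from min to max over baseline after thallium stimulus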
KCNK3 uninduced – activity in cells without induced KCNK3 expression | shares compounds with KCNK3 block | thallium flux ratio (lower = more inhibition) at 10 µM | non-induced KCNK3 parental cells, FluxOR thallium flux; stronger effect = lower value | hit rate 40% among 2,400 | AID 651747;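 active = thallium flux ratio, averaged over three wells, more than 5 SD below the buffer control mean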;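 also: host cells are CHO cells without KCNK3 induction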
Of the large screens only hits and unclear results are named; the others gave an inactive call (follow-up assays come after a bar, where shown).

CCN(C[C@H]1N[C@@](C)(C(=O)OC)[C@H]2C(=O)N(C)C(=O)[C@@H]12)S(=O)(=O)c1ccc(C(F)(F)F)cc1	none (no result: hERG rescue, KCNQ1 block, KCNK9 block, KCNQ1 pot, Kir21 block)
COc1cc(Cl)cc(/C=N/NC(N)=O)c1O	none
Cc1cc(OC(=O)c2ccc(S(=O)(=O)N(C)C)cc2)c([N+](=O)[O-])c(=O)[nH]1	none
O=c1oc2cc(Oc3c([N+](=O)[O-])cc(C(F)(F)F)cc3[N+](=O)[O-])ccc2c2c1CCCC2	KCNQ1 block 11, KCNK3 block -9.7 | KCNK3 confirm 136 | KCNK3 uninduced 0.14
Nc1[nH]n2c(=O)c3c(nc2c1N=Nc1ccccc1)CCCC3	none
COC(=O)C(Cc1ccc(O)cc1)N1Cc2ccccc2C1=O (stereo not given)	none
COc1ccc(N=Cc2c(O)c3ccccc3n2C(C)=O)cc1	KCNK3 block -12.9 | KCNK3 confirm 142.7 | KCNK3 uninduced 0.0977
O=C(Nc1c2c(nn1-c1ccc(F)cc1)CS(=O)C2)c1ccc2c(c1)OCO2 (stereo not given)	none
COc1cccc(C(=O)Nc2cc(NC(=O)c3cccs3)ccc2C)c1OC	none
CCOc1cc(CNCCN2CCOCC2)ccc1OCc1ccccc1Cl	none
Cc1nn(CCC(=O)O)c2nc(-c3cccnc3)cc(C(F)(F)F)c12	none
COc1ccc(C(=O)c2c(-c3cccc(C)c3)oc3ccc(N4CCOCC4)cc23)cn1	none
Clc1ccccc1-c1nc(-c2ccc(Br)o2)no1	KCNK3 block -10 | KCNK3 confirm 123 | KCNK3 uninduced 0.15
Cc1noc(C)c1COc1ccccc1C(=O)NC1CCC(C)CC1 (stereo not given)	KCNK3 block -10.4 | KCNK3 confirm 105.7 | KCNK3 uninduced inactive
COC(=O)/C(=C\Nc1cccc(Cl)c1C)c1ncc(C(F)(F)F)cc1Cl	none
CC(=O)N1CCC(C(=O)N2CCN(S(=O)(=O)c3ccc(F)cc3)CC2)CC1	none
CCCOc1ccc(C(=O)Nc2ccc(S(=O)(=O)NC3=NCCCCC3)cc2)cc1	none
Cc1ccc(O)c(CNc2ccccn2)c1	none
C[C@H](CO)N1C[C@H](C)[C@@H](CN(C)S(=O)(=O)c2ccccc2)Oc2c(NC(=O)CCC(F)(F)F)cccc2C1=O	KCNK3 block -12 (no result: hERG rescue, KCNQ1 block, KCNK9 block, KCNQ1 pot, Kir21 block) | KCNK3 confirm 110 | KCNK3 uninduced inactive
CC(C)[C@H]1COCCS(=O)(=O)N1Cc1ccccc1-c1ccc(C(C)(C)C)cc1	none (no result: hERG rescue, KCNQ1 block, KCNK9 block, KCNQ1 pot, Kir21 block)
Cc1[nH][nH]c(=O)c1C(c1ccc(-c2ccc(C(=O)O)cc2)o1)c1c(C)[nH][nH]c1=O	none (no result: hERG rescue, KCNQ1 block, KCNK9 block, KCNQ1 pot, Kir21 block)
CCC(C)c1ccc(NC(=O)C2CC3CCC2C3)cc1 (stereo not given)	KCNK9 block -6.6, KCNK3 block -9.4 | KCNK3 confirm 116 | KCNK3 uninduced inactive
Cc1ccc(SCCC(=O)NNC(=O)c2ccccc2F)cc1	none (no result: hERG rescue, KCNQ1 block, KCNK9 block, KCNQ1 pot, Kir21 block)
COc1ccc(Cc2nn3c(-c4ccccc4Br)nnc3s2)cc1	none
CC(N=c1ccccn1C(=O)Nc1ccc(F)cc1)c1ccco1 (stereo not given)	none
COc1cccc(CCN2CCC(CNS(=O)(=O)c3cc(-c4cc(C)no4)ccc3C)CC2)c1	none
Clc1ccccc1/C=C/C=N/Nc1nc(N2CCOCC2)nc(N2CCOCC2)n1	KCNK3 block -10.4 | KCNK3 confirm 94.0 | KCNK3 uninduced inactive
COc1cccc(CNCCO)c1OCc1ccccc1Cl	none
COC(=O)c1ccccc1NC(=O)c1ccc(COc2cc(C)cc(C)c2)o1	KCNK3 block -9.5 | KCNK3 confirm 87 | KCNK3 uninduced inactive
COc1ccc(-c2nc(CS(=O)CC(=O)NCCCN3CCCC(C)C3)c(C)o2)cc1OC (stereo not given)	none
COc1ccc(C(=O)C(=O)c2ccc(OCCO)cc2)cc1	none
CCCc1cc(C(=O)Nc2ccc(C(=O)c3ccccc3)cc2)n(C)n1	KCNK3 block -13 | KCNK3 confirm 132 | KCNK3 uninduced 0.15
CS(=O)(=O)N1CCC(C(=O)NCc2ccc(Cl)cc2)CC1	none
CC(=O)N1c2ccccc2Sc2ccccc21	none
CC(C)C(C)(C#N)NC(=O)CN1C(=O)NC2(CCCc3ccccc32)C1=O (stereo not given)	none
C=CCOC(=O)C1=C(C)NC(=O)NC1c1cn(-c2ccccc2)nc1-c1cccs1 (stereo not given)	KCNK3 block -9.2 | KCNK3 confirm 120 | KCNK3 uninduced 0.15
CC(C)c1cccc(C(C)C)c1NC(=O)COC(=O)C1=COCCO1	none
CC1(C(=O)OCC(=O)Nc2nc(-c3ccc(F)c(F)c3)cs2)CC1(Cl)Cl (stereo not given)	KCNK3 block -10 | KCNK3 confirm 140 | KCNK3 uninduced 0.14
O=C(CN1CCCCC1)NNc1nc(-c2ccccc2)c2cc(Br)ccc2n1	none
Cn1ncc2c(O/N=C(\N)c3ccc(C(F)(F)F)cc3)ncnc21	none
CCN1CCN(C(=O)c2cc3nc(-c4ccccc4)cc(C(F)(F)F)n3n2)CC1	KCNK3 block -8.7 | KCNK3 confirm inactive | KCNK3 uninduced inactive
O=C(NCc1cccs1)C1CCCN1C(=O)Nc1ccccc1Cl (stereo not given)	none
COC(=O)c1cc(NC(=O)c2cc(-c3ccccc3Cl)oc2C(F)(F)F)ccc1N1CCOCC1	KCNQ1 block 8, KCNK3 block -11.3 | KCNK3 confirm 84.0 | KCNK3 uninduced 0.125
COc1ccccc1/C=N/NC(=O)c1cc2c(ccc3ccccc32)o1	KCNK3 block -12.2 | KCNK3 confirm 85.3 | KCNK3 uninduced inactive
COc1cc(C(=O)NC(C)C2CC3CCC2C3)ccc1OC(F)F (stereo not given)	KCNK3 block -12 (no result: hERG rescue, KCNQ1 block, KCNK9 block, KCNQ1 pot, Kir21 block) | KCNK3 confirm 109.7 | KCNK3 uninduced 0.124
O=C1/C(=C/c2ccc(Br)cc2)Oc2cc(O)ccc21	KCNQ1 block 6, KCNK3 block -11.8 | KCNK3 confirm 119.3 | KCNK3 uninduced 0.133
CCCCCC(=O)Nc1cccc(C2=NOC3(C2)C[C@H](C(N)=O)N(C(=O)CC)C3)c1 (stereo not given in full)	none
COC(=O)C1=C(C)N(C2CCCCC2)C(=O)/C1=C\c1cccs1	KCNK3 block -9.8 | KCNK3 confirm 98.0 | KCNK3 uninduced 0.139
Cn1nnnc1Sc1ncnc2scc(-c3cc4ccccc4o3)c12	KCNK3 block -13 (no result: hERG rescue, KCNQ1 block, KCNK9 block, KCNQ1 pot, Kir21 block) | KCNK3 confirm 118 | KCNK3 uninduced inactive
COc1ccc(OC)c(-c2csc(NC(=O)Cc3ccccc3F)n2)c1	KCNK9 block -6.7 | KCNK3 confirm 98 | KCNK3 uninduced inactive
COc1cc(NC(=O)CN2C(=O)COc3ccc(S(=O)(=O)N4CCCCC4)cc32)cc(OC)c1	KCNK3 block -8.81 | KCNK3 confirm 113.0 | KCNK3 uninduced inactive
COc1cccc(OCCn2cc(C(C)=O)c3ccccc32)c1	KCNK3 block -9.2 | KCNK3 confirm 124 | KCNK3 uninduced inactive
